Reference: ChEMBL document CHEMBL1124365, “3-Quaternary ammonium 1-carba-1-dethiacephems” (J Med Chem, 1989)
Values after ≈ are worked out from the molar mass of the structure shown.

Assays:
[1] = test system: Enterobacter cloacae; experiment: Truncation of the zone of inhibition was graded for Enterobacter cloacae EB17 on a 30 ug disk of test compound; format: functional
Procedure, shortened: (§1)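 Cefoxitin disk approximation: Mueller-Hinton agar swab-inoculated with ~1×10^8 cells/mL of inducible Enterobacter strains; 30 µg test-compound disks plus 30 µg cefoxitin disks placed ~15 mm from their edge. Overnight at 35 °C in ambient air; truncation of inhibition zone on cefoxitin-proximal side graded as a measure of induced β-lactamase effect.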

[2] = test system: Enterobacter cloacae; experiment: Truncation of the zone of inhibition was graded for Enterobacter cloacae EB5 on a 30 ug disk of test compound; format: functional; procedure, shortened: as §1
[3] = test system: Enterobacter cloacae; experiment: Truncation of the zone of inhibition was graded for Enterobacter cloacae EB57 on a 30 ug disk of test compound; format: functional; procedure, shortened: as §1
[4] = test system: Escherichia coli; experiment: Minimal inhibitory activity against the Escherichia coli (EC14); format: functional
Procedure, shortened: (§2)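 Agar dilution: compounds diluted in 0.1 M phosphate buffer pH 7.0, incorporated into Mueller-Hinton agar with 1% Bacto-Supplement C at 50 °C. Overnight cultures diluted to ~1×10^4 cells/µL, 1 µL spotted onto plates; incubated overnight at 35 °C in ambient air. MIC = lowest concentration preventing visible growth.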

[5] = test system: Escherichia coli; experiment: Minimal inhibitory activity against the E. coli(TEM beta lactamase containing); format: functional; procedure, shortened: as §2
[6] = test system: Enterobacter cloacae; experiment: Minimal inhibitory activity against the Enterobacter cloacae (265A beta lactamase containing); format: functional; procedure, shortened: as §2
[7] = test system: Enterobacter cloacae; experiment: Minimal inhibitory activity against the Enterobacter cloacae (EB5); format: functional; procedure, shortened: as §2
[8] = test system: Haemophilus influenzae; experiment: Minimal inhibitory activity against the Haemophilus influenzae (C.L); format: functional; procedure, shortened: as §2
[9] = test system: Klebsiella; experiment: Minimal inhibitory activity against the Klebsiella(KAE beta lactamase containing); format: functional; procedure, shortened: as §2
[10] = test system: Klebsiella; experiment: Minimal inhibitory activity against the Klebsiella (X26); format: functional; procedure, shortened: as §2
[11] = test system: Morganella morganii; experiment: Minimal inhibitory activity against the Proteus morganii (PR15); format: functional; procedure, shortened: as §2
[12] = test system: Pseudomonas aeruginosa; experiment: Minimal inhibitory activity against the Pseudomonas aeruginosa (X528); format: functional; procedure, shortened: as §2
[13] = test system: Providencia rettgeri; experiment: Minimal inhibitory activity against the Proteus rettgeri (C24); format: functional; procedure, shortened: as §2
[14] = test system: Salmonella; experiment: Minimal inhibitory activity against the Salmonella (X514); format: functional; procedure, shortened: as §2
[15] = test system: Staphylococcus epidermidis; experiment: Minimal inhibitory activity against the Staphylococcus epidermidis (222); format: functional; procedure, shortened: as §2
[16] = test system: Staphylococcus aureus; experiment: Minimal inhibitory activity against the Staphylococcus aureus (X1.1); format: functional; procedure, shortened: as §2
[17] = test system: Streptococcus pneumoniae; experiment: Minimal inhibitory activity against the Streptococcus pneumoniae (PARK); format: functional; procedure, shortened: as §2
[18] = test system: Streptococcus pyogenes; experiment: Minimal inhibitory activity against the Streptococcus pyogenes (C203); format: functional; procedure, shortened: as §2
[19] = Half-life was evaluated for pharmacokinetic data in rats; format: ADME, organism-based; conditions: rat, in vivo
Procedure, shortened: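 Male Sprague-Dawley rats, single 20 mg/kg intravenous dose in saline via indwelling jugular vein cannula; serial blood sampling from the same cannula over 4 h. Plasma levels measured by agar well diffusion bioassay with E. coli ATCC 4157 (detection limit ≤0.80 µg/mL). Half-life calculated as 0.693/β, β being the terminal slope of the plasma concentration–time curve.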

[20] = species on record: Rattus norvegicus; experiment: Urinary recovery was evaluated for pharmacokinetic data in rats; format: organism-based; conditions: Urine
Procedure, shortened: (§3)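 Male Sprague-Dawley rats given 20 mg/kg IV in saline via indwelling jugular vein cannula; serial blood sampling through cannula, plasma and urine collected over 4 h. Drug levels by agar well diffusion bioassay with E. coli ATCC 4157 (detection limit ≤0.80 μg/mL). Half-life = 0.693/β from terminal plasma slope; urinary recovery as percent of administered dose.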

[21] = Half-life was evaluated for pharmacokinetic data in rats.; format: ADME, organism-based; conditions: rat, in vivo; procedure, shortened: as §3

Row | Compound | Zone diameter [1] [mm] | Zone diameter [2] [mm] | Zone diameter [3] [mm] | MIC [4] [µg/mL] | MIC [5] [µg/mL] | MIC [6] [µg/mL] | MIC [7] [µg/mL] | MIC [8] [µg/mL] | MIC [9] [µg/mL] | MIC [10] [µg/mL] | MIC [11] [µg/mL] | MIC [12] [µg/mL] | MIC [13] [µg/mL] | MIC [14] [µg/mL] | MIC [15] [µg/mL] | MIC [16] [µg/mL] | MIC [17] [µg/mL] | MIC [18] [µg/mL] | Recovery [20] [%] | further results
1 | CO/N=C(\C(=O)N[C@@H]1C(=O)N2C(C(=O)[O-])=C(C[n+]3ccccc3)CS[C@H]12)c1csc(N)n1 | 30 | 30 | 30 |  |  |  |  |  |  |  |  |  |  |  |  |  |  |  |  | 
2 | Cc1cc[n+](C2=C(C(=O)[O-])N3C(=O)[C@@H](NC(=O)/C(=N\OCc4ccccc4)c4csc(N)n4)[C@H]3CC2)cc1C |  |  |  | 2 (≈ 3.66 µM) | 1 (≈ 1.83 µM) | 8 (≈ 14.6 µM) | 4 (≈ 7.32 µM) | 0.125 (≈ 0.229 µM) | 128 (≈ 234 µM) | 0.06 (≈ 0.11 µM) | 2 (≈ 3.66 µM) | 128 (≈ 234 µM) | 8 (≈ 14.6 µM) | 1 (≈ 1.83 µM) | 2 (≈ 3.66 µM) | 1 (≈ 1.83 µM) | 0.015 (≈ 0.0274 µM) | 0.03 (≈ 0.0549 µM) |  | 
3 | CO/N=C(\C(=O)N[C@@H]1C(=O)N2C(C(=O)[O-])=C(C[n+]3ccccc3)CC[C@H]12)c1csc(N)n1 | 35 | 26 | 26 |  |  |  |  |  |  |  |  |  |  |  |  |  |  |  | 87.9 | half-life [19]: 22.9 min
4 | CC(C)(O/N=C(\C(=O)N[C@@H]1C(=O)N2C(C(=O)[O-])=C(C[n+]3ccccc3)CS[C@H]12)c1csc(N)n1)C(=O)O [CEFTAZIDIME] |  |  |  | 0.06 (≈ 0.11 µM) | 0.125 (≈ 0.229 µM) | 32 (≈ 58.5 µM) |  | 0.06 (≈ 0.11 µM) | 0.5 (≈ 0.915 µM) | 0.06 (≈ 0.11 µM) | 0.5 (≈ 0.915 µM) | 2 (≈ 3.66 µM) |  | 0.125 (≈ 0.229 µM) | 16 (≈ 29.3 µM) | 8 (≈ 14.6 µM) | 0.06 (≈ 0.11 µM) | 0.06 (≈ 0.11 µM) | 100 | half-life [19]: 22.9 min
5 | CO/N=C(\C(=O)N[C@@H]1C(=O)N2C(C(=O)[O-])=C([n+]3ccccc3)CC[C@H]12)c1csc(N)n1 | 30 | 30 | 31 | 0.06 (≈ 0.136 µM) | 0.06 (≈ 0.136 µM) | 2 (≈ 4.52 µM) | 0.125 (≈ 0.283 µM) | 0.5 (≈ 1.13 µM) | 8 (≈ 18.1 µM) | 0.03 (≈ 0.0678 µM) | 0.25 (≈ 0.565 µM) | 128 (≈ 289 µM) | 0.5 (≈ 1.13 µM) | 0.03 (≈ 0.0678 µM) | 8 (≈ 18.1 µM) | 4 (≈ 9.04 µM) | 0.03 (≈ 0.0678 µM) | 0.03 (≈ 0.0678 µM) | 82.6 | half-life [21]: 21.2 min
6 | CO/N=C(\C(=O)N[C@@H]1C(=O)N2C(C(=O)[O-])=C([n+]3cccc4c3CCCC4)CC[C@H]12)c1csc(N)n1 |  |  |  | 0.125 (≈ 0.252 µM) | 1 (≈ 2.01 µM) | 2 (≈ 4.03 µM) | 0.25 (≈ 0.503 µM) | 0.5 (≈ 1.01 µM) | 16 (≈ 32.2 µM) | 0.125 (≈ 0.252 µM) | 1 (≈ 2.01 µM) | 128 (≈ 258 µM) | 4 (≈ 8.06 µM) | 0.125 (≈ 0.252 µM) | 8 (≈ 16.1 µM) | 2 (≈ 4.03 µM) | 0.06 (≈ 0.121 µM) | 0.06 (≈ 0.121 µM) |  | 
7 | CO/N=C(\C(=O)N[C@@H]1C(=O)N2C(C(=O)[O-])=C([n+]3ccc(C)c(C)c3)CC[C@H]12)c1csc(N)n1 | 30 | 30 | 31 | 0.06 (≈ 0.128 µM) | 0.06 (≈ 0.128 µM) | 0.25 (≈ 0.531 µM) | 0.125 (≈ 0.266 µM) | 0.25 (≈ 0.531 µM) | 4 (≈ 8.5 µM) | 0.06 (≈ 0.128 µM) | 0.125 (≈ 0.266 µM) | 128 (≈ 272 µM) | 0.06 (≈ 0.128 µM) | 0.03 (≈ 0.0638 µM) | 4 (≈ 8.5 µM) | 2 (≈ 4.25 µM) | 0.015 (≈ 0.0319 µM) | 0.03 (≈ 0.0638 µM) |  | 
8 | CO/N=C(\C(=O)N[C@@H]1C(=O)N2C(C(=O)[O-])=C([n+]3cccc4c3CCC4)CC[C@H]12)c1csc(N)n1 |  |  |  | 0.06 (≈ 0.124 µM) | 0.5 (≈ 1.04 µM) | 1 (≈ 2.07 µM) | 0.125 (≈ 0.259 µM) | 0.5 (≈ 1.04 µM) | 8 (≈ 16.6 µM) | 0.03 (≈ 0.0622 µM) | 0.25 (≈ 0.518 µM) | 128 (≈ 265 µM) | 0.5 (≈ 1.04 µM) | 0.03 (≈ 0.0622 µM) | 4 (≈ 8.29 µM) | 2 (≈ 4.14 µM) | 0.03 (≈ 0.0622 µM) | 0.03 (≈ 0.0622 µM) | 82.3 | half-life [21]: 20.1 min
9 | CO/N=C(\C(=O)N[C@@H]1C(=O)N2C(C(=O)[O-])=C([n+]3cc(C)ccc3C)CC[C@H]12)c1csc(N)n1 |  |  |  | 0.125 (≈ 0.266 µM) | 0.125 (≈ 0.266 µM) | 1 (≈ 2.13 µM) | 0.25 (≈ 0.531 µM) | 0.5 (≈ 1.06 µM) | 2 (≈ 4.25 µM) | 0.125 (≈ 0.266 µM) | 0.25 (≈ 0.531 µM) | 128 (≈ 272 µM) | 0.25 (≈ 0.531 µM) | 0.125 (≈ 0.266 µM) | 8 (≈ 17 µM) | 4 (≈ 8.5 µM) | 0.06 (≈ 0.128 µM) | 0.03 (≈ 0.0638 µM) |  | 
10 | CO/N=C(\C(=O)N[C@@H]1C(=O)N2C(C(=O)[O-])=C([n+]3ccc4c(c3)ncn4C)CC[C@H]12)c1csc(N)n1 |  |  |  | 0.06 (≈ 0.121 µM) | 0.5 (≈ 1.01 µM) | 1 (≈ 2.01 µM) | 0.125 (≈ 0.252 µM) | 0.5 (≈ 1.01 µM) | 4 (≈ 8.06 µM) | 0.06 (≈ 0.121 µM) | 0.5 (≈ 1.01 µM) | 128 (≈ 258 µM) | 0.25 (≈ 0.504 µM) | 0.06 (≈ 0.121 µM) | 8 (≈ 16.1 µM) | 4 (≈ 8.06 µM) | 0.06 (≈ 0.121 µM) | 0.06 (≈ 0.121 µM) |  | 
